Structures are written as SMILES.

One data set has as its target Nonstructural protein 3 (Zika virus, UniProt A0A024AXB9). In words: Inhibition of Zika virus recombinant NS2B (47 to 95 residues)/NS3 (1 to 177 residues) protease expressed in Escherichia coli BL21 using Bz-Nle-Lys-Lys-Arg-AMC as substrate preincubated for 10 mins by fluorescence-based biochemical assay. The essentials: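 ZIKV NS2B-NS3 protease at 1 nM, with 10 µM Bz-Nle-Lys-Lys-Arg-AMC in 20 mM HEPES pH 7.3 containing 0.05% Triton X-100. Compound at increasing concentrations in triplicate, pre-incubated with enzyme 10 min before substrate. Fluorescence (Ex 360/Em 460 nm) read every 30 s. IC50 from dose-response curve fit, 3 independent experiments, standard deviation.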

Data set [1] addresses Genome polyprotein (West Nile virus, UniProt P06935). In words: Inhibition of West Nile virus NS2B (49 to 96 residues)/NS3 (2 to 184 residues) protease expressed in Escherichia coli BL21 using Bz-Nle-Lys-Lys-Arg-AMC as substrate preincubated for 10 mins by fluorescence-based biochemical assay. The gist of the method:
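Recombinant WNV NS2B-NS3 protease, tested in the same way as the Zika protease assay. Compound was preincubated with enzyme for 10 min before Bz-Nle-Lys-Lys-Arg-AMC was added. Hydrolysis was followed as AMC fluorescence (Ex 360/Em 460 nm) read every 30 s. IC50 was derived by dose-response curve fitting.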

In data set [2] the target is Genome polyprotein (dengue virus type 2, UniProt P29990). The data set is described as follows: Inhibition of Dengue virus 2 NS2B (50 to 95 residues)/NS3 (1 to 182 residues) protease expressed in Escherichia coli BL21 using Bz-Nle-Lys-Lys-Arg-AMC as substrate preincubated for 10 mins by fluorescence-based biochemical assay. The essentials:
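Recombinant DENV-2 NS2B-NS3 protease assayed like the ZIKV protease. Bz-Nle-Lys-Lys-Arg-AMC substrate, compound pre-incubated with enzyme 10 min, fluorescence monitored at Ex 360/Em 460 nm. IC50 from dose-response fit of triplicate samples at increasing concentrations.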

A further data set concerns Zika virus. In words: Antiviral activity against Zika virus infected in human U87 cells assessed as reduction in infectious virus in supernatant by measuring infection of Vero cells incubated with supernatant of viral infected U87 cells and measured following infection of supernatants with Vero cells for 7 days by MTT assay. To be noted: U-87 MG, 168 h, time 7 day. Type of data set: functional. The essentials: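 U87 cells (2×10^4/well) in DMEM with 2% FBS, infected with ZIKV FLR strain (passage-3 stock) at MOI 0.01 for 1 h, then PBS-washed. Compound added in triplicate, 2 days at 37 °C. Half-log dilutions of supernatant put on Vero monolayers in quadruplicate for 7 days. CPE by microscopy then MTT. TCID50 from highest dilution infecting 2/4 wells. At least 2 independent experiments.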

The test system of the next data set is U-87 MG. In words: Cytotoxicity against human U87 cells assessed as inhibition of growth by MTT assay. Type of data set: cell-based. The settings on record: u-87mg atcc. In general terms: Tetrazolium assays rely on reduction of a dye to a coloured formazan, in cell work by metabolically active cells.

Sequence of Genome polyprotein (West Nile virus, UniProt P06935) (P06935 1371-1501 limits assumed): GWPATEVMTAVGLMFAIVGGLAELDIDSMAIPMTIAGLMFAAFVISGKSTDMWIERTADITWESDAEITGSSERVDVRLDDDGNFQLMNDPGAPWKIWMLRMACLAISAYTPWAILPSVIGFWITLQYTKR
Sequence of Genome polyprotein (West Nile virus, UniProt P06935) (P06935 1502-2120 limits assumed): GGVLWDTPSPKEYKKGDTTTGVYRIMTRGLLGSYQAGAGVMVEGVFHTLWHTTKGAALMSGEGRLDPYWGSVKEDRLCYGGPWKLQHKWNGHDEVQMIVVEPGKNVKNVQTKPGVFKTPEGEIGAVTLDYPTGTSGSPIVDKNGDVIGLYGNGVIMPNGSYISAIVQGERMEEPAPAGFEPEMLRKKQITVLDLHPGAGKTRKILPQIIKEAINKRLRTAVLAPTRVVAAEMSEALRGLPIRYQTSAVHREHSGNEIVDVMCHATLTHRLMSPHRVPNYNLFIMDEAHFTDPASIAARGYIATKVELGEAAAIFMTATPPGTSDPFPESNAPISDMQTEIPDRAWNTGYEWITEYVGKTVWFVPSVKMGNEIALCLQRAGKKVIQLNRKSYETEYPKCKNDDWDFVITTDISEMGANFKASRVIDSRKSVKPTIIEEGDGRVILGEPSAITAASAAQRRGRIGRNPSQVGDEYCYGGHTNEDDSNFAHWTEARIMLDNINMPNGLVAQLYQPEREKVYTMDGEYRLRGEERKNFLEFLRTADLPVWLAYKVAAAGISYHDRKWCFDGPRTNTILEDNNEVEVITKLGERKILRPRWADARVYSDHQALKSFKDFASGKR
Sequence of Nonstructural protein 3 (A0A024AXB9 whole entry, the tested form may be a part): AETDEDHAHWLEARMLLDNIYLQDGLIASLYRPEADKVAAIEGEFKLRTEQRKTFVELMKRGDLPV
Sequence of Genome polyprotein (dengue virus type 2, UniProt P29990) (P29990 1346-1475 limits assumed): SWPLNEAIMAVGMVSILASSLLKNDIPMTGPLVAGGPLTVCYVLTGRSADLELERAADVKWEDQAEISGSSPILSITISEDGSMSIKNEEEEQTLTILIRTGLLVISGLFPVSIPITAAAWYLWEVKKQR
Sequence of Genome polyprotein (dengue virus type 2, UniProt P29990) (P29990 1476-2093 limits assumed): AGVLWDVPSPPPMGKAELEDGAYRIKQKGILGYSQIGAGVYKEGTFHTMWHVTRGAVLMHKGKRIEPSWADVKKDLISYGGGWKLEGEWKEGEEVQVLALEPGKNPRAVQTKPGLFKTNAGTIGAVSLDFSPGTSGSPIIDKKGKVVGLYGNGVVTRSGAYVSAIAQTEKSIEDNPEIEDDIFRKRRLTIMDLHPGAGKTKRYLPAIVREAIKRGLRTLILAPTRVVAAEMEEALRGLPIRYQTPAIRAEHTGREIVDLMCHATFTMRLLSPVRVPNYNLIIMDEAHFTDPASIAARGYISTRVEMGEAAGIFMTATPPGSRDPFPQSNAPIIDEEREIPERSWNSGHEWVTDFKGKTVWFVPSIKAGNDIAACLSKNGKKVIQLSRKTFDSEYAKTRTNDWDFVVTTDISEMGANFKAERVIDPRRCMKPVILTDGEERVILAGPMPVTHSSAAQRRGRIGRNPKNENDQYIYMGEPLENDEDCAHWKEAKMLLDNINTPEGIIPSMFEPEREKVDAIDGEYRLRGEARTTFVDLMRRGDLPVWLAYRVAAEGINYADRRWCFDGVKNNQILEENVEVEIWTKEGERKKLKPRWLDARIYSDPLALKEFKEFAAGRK

On to `COc1cc(-c2ccc3[nH]cc(C(=O)NC4CCNCC4)c3c2)cc(OC)c1OC`, for which the IC50 (in general, the concentration that gives 50% inhibition) at Nonstructural protein 3 was greater than 50 µM.
On the same count and under the same terms, the figure for `O=C(NCC1CCNCC1)c1c[nH]c2cc(-c3ccncc3)ccc12` is 0.39 µM.
With `N#Cc1ccc(-c2ccc3c(C(=O)NCC4CCNCC4)c[nH]c3c2)cc1`, the figures for the IC50 against Genome polyprotein [1], at Nonstructural protein 3 and against Genome polyprotein [2] were 50.5 µM, 21.8 µM and 12 µM, respectively.
`NCc1ccc(-c2ccc3cc(C(=O)NCC4CCNCC4)[nH]c3c2)cc1`: the IC50 at Nonstructural protein 3 worked out at 3.2 µM.
The same measure, in the same setting: with `COc1cc(-c2ccc3c(C(=O)NCC4CCNCC4)c[nH]c3c2)cc(OC)c1OC` the figure was greater than 50 µM; with `O=C(NCC1CCNCC1)c1c[nH]c2cc(-c3ccccc3F)ccc12`, greater than 50 µM.
Still for that read-out and setting: the figure for `O=C(NCC1CCNCC1)c1cc2ccc(-c3ccc(N4CCCCC4)cc3)cc2[nH]1` is 7.9 µM; for `O=C(NCC1CCNCC1)c1cc2cc(-c3cccnc3)ccc2[nH]1` it is greater than 50 µM; for `O=C(NCC1CCNCC1)c1cc2ccc(-c3ccc(F)cc3)cc2[nH]1` it is 14.4 µM.
With `CC(C)(C)c1ccc(-c2ccc3[nH]cc(C(=O)NCC4CCNCC4)c3c2)cc1`, the IC50 on Nonstructural protein 3 stood at 11 µM.
In the case of `CC(C)(C)c1ccc(-c2ccc3cc(C(=O)NCC4CCNCC4)[nH]c3c2)cc1`, the IC50 is 21.8 µM at Genome polyprotein [1] and 15 µM against Genome polyprotein [2].
For the molecule `O=C(NCC1CCNCC1)c1cc2ccc(C3=CCOCC3)cc2[nH]1`, the IC50 on Nonstructural protein 3 came to 2.2 µM.
Same read-out and setting: the figure for `O=C(NCC1CCNCC1)c1cc2ccccc2[nH]1` is 24.6 µM.
On the same count and under the same terms, the figure for `O=C(NCC1CCNCC1)c1c[nH]c2nc(-c3ccc(C(F)(F)F)cc3)ccc12` is 18.1 µM; for `O=C(NCC1CCNCC1)c1cc2ccc(-c3ccc(N4CCNCC4)cc3)cc2[nH]1` it is 5.6 µM.
Still for that read-out and setting: with `N#Cc1ccc(-c2ccc3c(C(=O)NC4CCNCC4)coc3c2)cc1` the figure was greater than 50 µM.
With `O=C(NCC1CCNCC1)c1c[nH]c2cc(-c3cccnc3)ccc12`, on Nonstructural protein 3, the IC50 is 1.1 µM.
For `O=C(NCC1CCNCC1)c1cc2cc(-c3ccc(N4CCCCC4)cc3)ccc2[nH]1`, the IC50 is 31 µM at Genome polyprotein [1], 11.4 µM at Nonstructural protein 3 and 40.2 µM against Genome polyprotein [2].
With `CC(C)(C)c1ccc(-c2cc3[nH]cc(C(=O)NC4CCNCC4)c3cc2-c2ccc(C(C)(C)C)cc2)cc1`, at Nonstructural protein 3, the IC50 is 4.5 µM.
For the molecule `CC(C)(C)c1ccc(-c2ccc3c(c2)c(C(=O)NCC2CCNCC2)cn3CCCC2CCNCC2)cc1`, the IC50 at Nonstructural protein 3 was found to be 14.6 µM.
Regarding `NCc1ccc(-c2ccc3[nH]c(C(=O)NCC4CCNCC4)cc3c2)cc1`, the IC50 at Nonstructural protein 3 came out at 9.5 µM.
As to `Cc1ccc(-c2ccc3c(C(=O)NCC4CCNCC4)c[nH]c3c2)cc1`, the IC50 is greater than 50 µM at Genome polyprotein [1], 48.9 µM on Nonstructural protein 3 and greater than 50 µM against Genome polyprotein [2].
With `O=C(NCC1CCNCC1)c1cc2cc(-c3ccc(N4CCOCC4)cc3)ccc2[nH]1`, the IC50 at Nonstructural protein 3 is 33 µM.
Still for that read-out and setting: the figure for `NC(=O)c1ccc(-c2ccc3cc(C(=O)NCC4CCNCC4)[nH]c3c2)cc1` is 7.1 µM.
Consider `COc1ccc(-c2ccc3cc(C(=O)NCC4CCNCC4)[nH]c3c2)cc1`, for which the IC50 was 20.1 µM against Genome polyprotein [1], 1 µM at Nonstructural protein 3 and 10.6 µM against Genome polyprotein [2].
For `CC(C)(C)c1ccc(-c2ccc3c(ccn3Cc3ccc(-c4ccncc4)cc3)c2)cc1`, on Nonstructural protein 3, the IC50 is greater than 50 µM.
Same read-out and setting: with `O=C(NCC1CCNCC1)c1cc2cc(-c3ccc(-c4ccoc4)cc3)ccc2[nH]1` the figure was 0.87 µM; with `O=C(NCC1CCNCC1)c1cc2cc(-c3ccncc3)ccc2[nH]1`, 37 µM.
For the molecule `Cc1cc(C#N)ccc1-c1ccc2[nH]c(C(=O)NCC3CCNCC3)cc2c1`, the values for the IC50 at Genome polyprotein [1], on Nonstructural protein 3 and on Genome polyprotein [2] were greater than 50 µM, 40.2 µM and greater than 50 µM, respectively.
Turning to `O=Cc1cccc(-c2ccc3[nH]cc(C(=O)NCC4CCNCC4)c3c2)c1`, on Nonstructural protein 3, the IC50 was greater than 50 µM.
On the same count and under the same terms, the figure for `CC(C)(C)c1ccc(-c2ccc3[nH]c(C(=O)NCC4CCNCC4)cc3c2)cc1` is 7 µM.
For the molecule `O=C(NCC1CCNCC1)c1c[nH]c2cc(-c3ccc(-c4ccccc4)cc3)ccc12`, the EC68 in the data set on Zika virus is greater than 10 µM. Besides, the IC50 at Nonstructural protein 3 was 4.2 µM. Besides, the CC50 (commonly the concentration that lowers cell viability or growth by half) in the data set with U-87 MG is greater than 10 µM.
Regarding `O=C(NC1CCNCC1)c1cc2ccc(-c3ccncc3)cc2[nH]1`, the concentration for half-maximal inhibition (IC50) on Nonstructural protein 3 amounted to 9.8 µM.
As to `O=C(NCCC1CCNCC1)c1c[nH]c2cc(-c3ccncc3)ccc12`, in the data set on Zika virus, the EC68 amounted to 10 µM. The IC50 on Nonstructural protein 3 was 0.63 µM. Also, the CC50 in the data set with U-87 MG was greater than 10 µM.
For `N#Cc1cccc(-c2ccc3[nH]c(C(=O)NCC4CCNCC4)cc3c2)c1`, the IC50 on Nonstructural protein 3 was found to be 30.5 µM.
For `O=C(NCC1CCNCC1)c1c[nH]c2ccc(-c3ccc(F)cc3F)cc12`, on Nonstructural protein 3, the IC50 was greater than 50 µM.
Same read-out and setting: with `O=C(NCC1CCNCC1)c1cc2ccc(-c3ccc(CCO)cc3)cc2[nH]1` the figure was 45.6 µM; with `O=C(NCC1CCNCC1)c1cc2cc(-c3cn[nH]c3)ccc2[nH]1`, 6 µM.
On the same count and under the same terms, with `O=C(NCC1CCNCC1)c1cc2cc(-c3ccc(CN4CCCCC4)cc3)ccc2[nH]1` the figure was 4.7 µM; with `O=C(NCC1CCNCC1)c1c[nH]c2nc(-c3ccncc3)ccc12`, 1.9 µM.
Regarding `O=C(NCC1CCNCC1)c1cc2ccc(-c3ccncc3)cc2[nH]1`, the IC50 on Nonstructural protein 3 is 19.7 µM.
The same measure, in the same setting: the figure for `O=C(NCC1CCNCC1)c1cc2ccc(C3=CCNCC3)cc2[nH]1` is 21 µM.
The same measure, in the same setting: the figure for `O=C(NC1CCNCC1)c1coc2cc(-c3ccoc3)ccc12` is 2.86 µM; for `O=C(NCC1CCNCC1)c1cc2ccc(-c3cccnc3)cc2[nH]1` it is 27.2 µM; for `O=C(NCC1CCNCC1)c1c[nH]c2cc(-c3ccc(F)cc3)ccc12` it is greater than 50 µM.
Still for that read-out and setting: the figure for `O=C(NCC1CCNCC1)c1cc2cc(-c3ccc(N4CCCC4)cc3)ccc2[nH]1` is 3.4 µM; for `O=C(NCC1CCNCC1)c1cc2ccc(-c3ccsc3)cc2[nH]1` it is 6.4 µM.
As for `O=C(NCC1CCNCC1)c1c[nH]c2ccc(-c3ccc(F)cc3)cc12`, the IC50 at Nonstructural protein 3 was greater than 50 µM.
Same read-out and setting: with `O=C(NCC1CCNCC1)c1cc2cc(-c3ccc(N4CCNCC4)cc3)ccc2[nH]1` the figure was 8.8 µM.
The same measure, in the same setting: with `O=C(NCC1CCNCC1)c1c[nH]c2cc(-c3ccc(Cl)nc3)ccc12` the figure was 42 µM.
With `O=C(NCC1CCNCC1)c1cc2ccc(-c3ccc(CO)cc3)cc2[nH]1`, in the data set with Zika virus, the EC68 is greater than 10 µM. The IC50 on Nonstructural protein 3 was determined as 3.1 µM. The CC50 in the data set with U-87 MG was greater than 10 µM.
With `CC(C)(C)c1ccc(-c2ccc3c(C(=O)NCC4CCNCC4)c[nH]c3c2)cc1`, the values for the IC50 on Genome polyprotein [1], on Nonstructural protein 3 and against Genome polyprotein [2] were 35.1 µM, 5 µM and 30.4 µM, respectively.
As to `O=C(NCC1CCNCC1)c1c[nH]c2cc(-c3cn[nH]c3)ccc12`, the IC50 against Genome polyprotein [1] was 42 µM; on Nonstructural protein 3, 5.7 µM; against Genome polyprotein [2], 48.3 µM.
Regarding `N#Cc1ccc(-c2ccc3[nH]c(C(=O)NCC4CCNCC4)cc3c2)cc1`, the half-inhibitory concentration (IC50) at Nonstructural protein 3 worked out at 9.2 µM.
As to `O=C(NCC1CCNCC1)c1c[nH]c2nc(-c3ccc(CN4CCOCC4)cc3)ccc12`, in the data set with Zika virus, the EC68 was greater than 10 µM. Besides, the IC50 on Nonstructural protein 3 is 0.6 µM. The CC50 in the data set with U-87 MG was greater than 10 µM.
As for `O=C(NCC1CCNCC1)c1cc2ccc(-c3ccccc3)cc2[nH]1`, the IC50 on Nonstructural protein 3 amounted to 9.4 µM.
On the same count and under the same terms, with `NCc1ccc(-c2ccc3c(C(=O)NCC4CCNCC4)c[nH]c3c2)cc1` the figure was greater than 50 µM; with `CC(C)(C)c1ccc(-c2ccc3c(ccn3Cc3ccc(-c4ccoc4)cc3)c2)cc1`, greater than 50 µM.
Take `N#Cc1ccc(-c2ccc3[nH]cc(C(=O)NC4CCNCC4)c3c2)cc1`: the IC50 on Nonstructural protein 3 is greater than 50 µM.
Same read-out and setting: the figure for `O=C(NCC1CCNCC1)c1cc2cc(-c3ccc(-c4ccsc4)cc3)ccc2[nH]1` is 1.1 µM.

Values taken from ChEMBL document CHEMBL4842369, “Synthesis, structure-activity relationship and antiviral activity of indole-containing inhibitors of Flavivirus NS2B-NS3 protease” (Eur J Med Chem, 2021).
